# In ChEMBL document CHEMBL3297648, “Diterpenoids from the Chinese liverwort Heteroscyphus tener and their antiproliferative effects” (J Nat Prod, 2014):
# Active and inactive are the calls of the source. The rule behind the calls is not given here.
# What was measured:
# [1] = test system: A549; assay: Antiproliferative activity against human A549 cells assessed as inhibition of cell viability after 24 hrs by MTT assay; format: functional, cell-based; settings: A549, 24 h
# Outline: (§1)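 Cells grown to 50–70% confluence (RWPE1 in K-SFM with pituitary extract and EGF; the other lines in RPMI 1640 with 10% FBS), 5% CO2, 37 °C. Treated for 24 h with DMSO vehicle, compounds, or cisplatin as positive control. MTT (5 mg/mL) added for 4 h, formazan dissolved in DMSO, absorbance read at 570 nm. Viability taken relative to untreated cells after blank subtraction, IC50 fitted from % viability, at least three experiments.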
# [2] = test system: DU-145; assay: Induction of apoptosis in human DU145 cells assessed as cleaved caspase-3 level at 20 uM after 12 hrs by western blot analysis; format: functional, cell-based
# Outline: (§2)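 Cells exposed to 20 μM for the stated times. Lysis in RIPA plus protease inhibitors, BCA protein assay, equal protein on 12% SDS-PAGE, transfer to nitrocellulose. Blocking in 5% milk/TBST 1 h; primary antibodies overnight at 4 °C; secondary 1:2000 for 45 min; ECL detection. GAPDH served as loading control.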
# [3] = biological target: Breast cancer type 1 susceptibility protein (Homo sapiens) (UniProt P38398); assay: Inactivation of BRCA1 in human PC3 cells assessed as decline in BRCA1 phosphorylation at Ser1524 at 20 uM after 8 hrs by western blot analysis; format: cell-based; settings: PC-3
# Outline: (§3)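 Cells treated at 20 μM for various times, lysed in RIPA buffer with protease/phosphatase inhibitors, protein quantified by BCA. Equal protein run on 12% SDS-PAGE, transferred to nitrocellulose, blocked 1 h in 5% milk/TBST, primary antibodies overnight at 4 °C, secondary 1:2000 for 45 min, ECL detection on film. GAPDH used as loading control.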
# [4] = test system: PC-3; assay: Induction of ROS generation in human PC3 cells at 20 uM after 30 mins to 4 hrs by DCFH-DA staining based flow cytometry; format: functional, cell-based
# Outline: (§4)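 Cells in RPMI 1640 with 10% FBS, 5% CO2, 37 °C, treated at 50−70% confluence (DMSO vehicle). After exposure, cells were loaded with 10 μM DCFH-DA for 30 min at 37 °C, washed, resuspended in PBS, and read at once by flow cytometry. For NAC runs, cells got 5 mM NAC 1 h before compound. ROS reported as ratio relative to untreated control.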
# [5] = test system: DU-145; assay: Induction of apoptosis in human DU145 cells at 20 uM by Annexin V-FITC/propidium iodide staining based flow cytometry; format: functional, cell-based; settings: TDE = time-dependent effect
# Outline: (§5)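 Cells seeded in 6-well plates for 24 h, then given 20 μM for the stated times. Cells were trypsinized, PBS-washed, stained with annexin V-FITC/PI, and analysed immediately by flow cytometry. Means ± SD of three independent experiments; Student's t test against untreated control.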
# [6] = Decrease in BRCA1 protein expression in human DU145 cells at 20 uM after 2 to 48 hrs by western blot analysis; format: functional, cell-based; settings: DU-145; outline: as §3
# [7] = test system: DU-145; assay: Induction of apoptosis in human DU145 cells assessed as necrotic cells at 20 uM after 12 hrs by Annexin V-FITC/propidium iodide staining based flow cytometry (reference value: 0.21%); format: functional; outline: as §5
# [8] = Antiproliferative activity against HBE cells assessed as inhibition of cell viability after 24 hrs by MTT assay; format: cell-based; settings: Homo sapiens; outline: as §1
# [9] = test system: NCI-H446; assay: Antiproliferative activity against human NCI-H446 cells assessed as inhibition of cell viability after 24 hrs by MTT assay; format: functional, cell-based; settings: NCI-H446, 24 h; outline: as §1
# [10] = test system: NCI-H292; assay: Antiproliferative activity against human NCI-H292 cells assessed as inhibition of cell viability after 24 hrs by MTT assay; format: functional, cell-based; settings: NCI-H292, 24 h; outline: as §1
# [11] = test system: DU-145; assay: Induction of apoptosis in human DU145 cells assessed as late apoptotic cells at 20 uM after 24 hrs by Annexin V-FITC/propidium iodide staining based flow cytometry (reference value: 1.53%); format: functional; outline: as §5
# [12] = test system: DU-145; assay: Induction of apoptosis in human DU145 cells assessed as PARP cleavage at 20 uM after 12 hrs by western blot analysis; format: functional, cell-based; outline: as §2
# [13] = test system: DU-145; assay: Induction of apoptosis in human DU145 cells assessed as early apoptotic cells at 20 uM after 24 hrs by Annexin V-FITC/propidium iodide staining based flow cytometry (reference value: 1.60%); format: functional; outline: as §5
# [14] = test system: DU-145; assay: Cell cycle arrest in human DU145 cells assessed as accumulation at subG1 phase at 10 uM after 24 hrs by propidium iodide staining based flow cytometry (reference value: 0.28%); format: functional
# [15] = test system: DU-145; assay: Induction of apoptosis in human DU145 cells assessed as late apoptotic cells at 20 uM after 4 hrs by Annexin V-FITC/propidium iodide staining based flow cytometry (reference value: 1.53%); format: functional; outline: as §5
# [16] = Cell cycle arrest in human PC3 cells assessed as accumulation at subG1 phase at 10 uM after 24 hrs by propidium iodide staining based flow cytometry (reference value: 0.13%); format: functional; settings: PC-3
# [17] = Decrease in ChK1 protein expression in human PC3 cells at 20 uM after 2 to 48 hrs by western blot analysis; format: functional, cell-based; settings: PC-3; outline: as §3
# [18] = test system: DU-145; assay: Induction of apoptosis in human DU145 cells assessed as increase in caspase-3 activity using Ac-DEVD-AMC as substrate at 20 uM by fluorometric method; format: functional, cell-based; settings: TDE = time-dependent effect
# Outline: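 Cells treated with 20 μM for the stated times. Pellets lysed on ice 15 min, spun at 14 000g for 15 min at 4 °C. Supernatant assayed in buffer containing CHAPS, 10% glycerol, 2 mM EDTA, 5 mM DTT for 2 h at 37 °C. Fluorescence read at ex 380/em 440 nm.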
# [19] = test system: DU-145; assay: Cell cycle arrest in human DU145 cells assessed as accumulation at subG1 phase at 20 uM after 24 hrs by propidium iodide staining based flow cytometry (reference value: 0.28%); format: functional
# [20] = test system: PC-3; assay: Induction of ROS generation in human PC3 cells at 20 uM pretreated for 1 hr with 5 mM antioxidant NAC measured after 24 hrs by DCFH-DA staining based flow cytometry; format: functional, cell-based; outline: as §4
# [21] = biological target: Serine/threonine-protein kinase ATR (Homo sapiens) (UniProt Q13535); assay: Activation of ATR in human PC3 cells assessed as ChK1 phosphorylation at Ser296 at 20 uM after 12 hrs by western blot analysis; format: cell-based; settings: PC-3; outline: as §3
# [22] = test system: PC-3; assay: Induction of apoptosis in human PC3 cells assessed as late apoptotic cells at 20 uM after 4 hrs by Annexin V-FITC/propidium iodide staining based flow cytometry (reference value: 7.92%); format: functional; outline: as §5
# [23] = test system: DU-145; assay: Induction of apoptosis in human DU145 cells assessed as late apoptotic cells at 20 uM after 8 hrs by Annexin V-FITC/propidium iodide staining based flow cytometry (reference value: 1.53%); format: functional; outline: as §5
# [24] = test system: DU-145; assay: Induction of ROS generation in human DU145 cells at 20 uM measured up to 6 hrs by DCFH-DA staining based flow cytometry; format: functional, cell-based
# Outline: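 Cells exposed to 20 μM for the indicated times, then loaded with 10 μM DCFH-DA for 30 min at 37 °C. Washed, resuspended in PBS and read at once by flow cytometry. ROS expressed as ratio relative to untreated control.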
# [25] = test system: DU-145; assay: Antiproliferative activity against human DU145 cells assessed as inhibition of cell viability after 24 hrs by MTT assay; format: functional, cell-based; settings: DU-145, 24 h; outline: as §1
# Chain of Serine/threonine-protein kinase ATR (Homo sapiens) (Q13535 whole entry, looked up): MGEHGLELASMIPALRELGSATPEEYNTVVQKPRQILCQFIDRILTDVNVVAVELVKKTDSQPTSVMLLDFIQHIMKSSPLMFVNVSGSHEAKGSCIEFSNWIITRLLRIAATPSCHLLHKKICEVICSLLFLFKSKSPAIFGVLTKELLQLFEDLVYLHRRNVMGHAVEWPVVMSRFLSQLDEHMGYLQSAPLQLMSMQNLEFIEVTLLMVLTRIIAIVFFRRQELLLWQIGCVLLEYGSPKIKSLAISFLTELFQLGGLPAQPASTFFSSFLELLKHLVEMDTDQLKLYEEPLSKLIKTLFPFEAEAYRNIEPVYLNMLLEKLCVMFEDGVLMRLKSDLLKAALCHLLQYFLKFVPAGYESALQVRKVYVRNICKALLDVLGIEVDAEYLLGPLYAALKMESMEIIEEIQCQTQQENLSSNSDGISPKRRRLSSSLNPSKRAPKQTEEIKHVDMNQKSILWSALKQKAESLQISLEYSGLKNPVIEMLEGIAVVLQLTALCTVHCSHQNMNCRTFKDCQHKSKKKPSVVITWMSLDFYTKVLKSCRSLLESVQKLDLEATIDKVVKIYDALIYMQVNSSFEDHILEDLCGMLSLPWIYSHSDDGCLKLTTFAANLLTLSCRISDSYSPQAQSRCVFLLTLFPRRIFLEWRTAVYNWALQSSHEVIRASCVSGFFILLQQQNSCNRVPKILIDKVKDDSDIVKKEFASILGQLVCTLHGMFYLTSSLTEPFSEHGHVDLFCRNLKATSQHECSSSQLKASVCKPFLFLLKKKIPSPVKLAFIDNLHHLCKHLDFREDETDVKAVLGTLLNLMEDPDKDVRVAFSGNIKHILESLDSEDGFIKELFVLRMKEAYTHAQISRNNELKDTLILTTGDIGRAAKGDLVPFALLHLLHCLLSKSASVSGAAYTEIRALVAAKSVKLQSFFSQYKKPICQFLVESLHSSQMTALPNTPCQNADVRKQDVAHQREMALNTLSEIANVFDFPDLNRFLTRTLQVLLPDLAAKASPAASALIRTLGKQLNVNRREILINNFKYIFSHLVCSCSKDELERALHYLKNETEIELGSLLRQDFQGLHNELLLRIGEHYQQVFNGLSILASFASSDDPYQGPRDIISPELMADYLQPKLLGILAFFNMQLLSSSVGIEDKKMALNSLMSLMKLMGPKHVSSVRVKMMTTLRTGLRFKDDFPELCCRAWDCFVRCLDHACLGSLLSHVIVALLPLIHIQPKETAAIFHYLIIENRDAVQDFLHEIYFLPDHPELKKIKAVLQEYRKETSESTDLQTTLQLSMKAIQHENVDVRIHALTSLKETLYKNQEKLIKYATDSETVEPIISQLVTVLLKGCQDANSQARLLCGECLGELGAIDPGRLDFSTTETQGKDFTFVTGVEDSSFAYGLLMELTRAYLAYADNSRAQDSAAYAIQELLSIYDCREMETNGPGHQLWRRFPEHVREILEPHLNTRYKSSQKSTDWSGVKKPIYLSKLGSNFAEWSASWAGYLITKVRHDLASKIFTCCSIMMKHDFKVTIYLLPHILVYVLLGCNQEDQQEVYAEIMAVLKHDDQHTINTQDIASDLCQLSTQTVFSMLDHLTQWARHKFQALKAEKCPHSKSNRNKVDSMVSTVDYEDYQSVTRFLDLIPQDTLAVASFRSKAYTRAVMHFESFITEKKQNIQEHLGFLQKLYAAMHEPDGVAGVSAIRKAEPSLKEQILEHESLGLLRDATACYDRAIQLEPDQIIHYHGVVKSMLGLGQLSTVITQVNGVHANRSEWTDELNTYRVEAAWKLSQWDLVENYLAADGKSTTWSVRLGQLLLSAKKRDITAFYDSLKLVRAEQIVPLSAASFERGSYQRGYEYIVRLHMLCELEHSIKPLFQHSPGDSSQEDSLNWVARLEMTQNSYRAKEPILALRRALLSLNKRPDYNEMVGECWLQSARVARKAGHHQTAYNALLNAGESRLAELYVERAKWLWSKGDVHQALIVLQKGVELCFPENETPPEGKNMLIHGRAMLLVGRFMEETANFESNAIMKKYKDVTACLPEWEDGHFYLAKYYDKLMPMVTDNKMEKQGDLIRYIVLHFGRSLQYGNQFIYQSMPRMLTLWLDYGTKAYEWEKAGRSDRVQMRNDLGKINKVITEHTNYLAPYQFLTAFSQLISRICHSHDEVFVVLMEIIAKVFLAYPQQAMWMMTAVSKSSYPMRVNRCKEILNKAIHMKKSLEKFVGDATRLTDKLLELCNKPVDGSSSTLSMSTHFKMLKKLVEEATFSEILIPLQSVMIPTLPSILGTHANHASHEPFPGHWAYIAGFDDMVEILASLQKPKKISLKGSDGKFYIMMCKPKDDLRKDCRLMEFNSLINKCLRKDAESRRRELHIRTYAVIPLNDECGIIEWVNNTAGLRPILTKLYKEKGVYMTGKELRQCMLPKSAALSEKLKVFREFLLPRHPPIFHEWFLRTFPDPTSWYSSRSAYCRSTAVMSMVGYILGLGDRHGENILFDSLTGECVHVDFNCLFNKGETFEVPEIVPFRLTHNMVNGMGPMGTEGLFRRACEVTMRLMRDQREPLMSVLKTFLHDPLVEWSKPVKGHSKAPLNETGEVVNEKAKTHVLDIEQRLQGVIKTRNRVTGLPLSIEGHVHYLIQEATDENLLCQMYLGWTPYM
# Chain of Breast cancer type 1 susceptibility protein (Homo sapiens) (P38398 whole entry, looked up): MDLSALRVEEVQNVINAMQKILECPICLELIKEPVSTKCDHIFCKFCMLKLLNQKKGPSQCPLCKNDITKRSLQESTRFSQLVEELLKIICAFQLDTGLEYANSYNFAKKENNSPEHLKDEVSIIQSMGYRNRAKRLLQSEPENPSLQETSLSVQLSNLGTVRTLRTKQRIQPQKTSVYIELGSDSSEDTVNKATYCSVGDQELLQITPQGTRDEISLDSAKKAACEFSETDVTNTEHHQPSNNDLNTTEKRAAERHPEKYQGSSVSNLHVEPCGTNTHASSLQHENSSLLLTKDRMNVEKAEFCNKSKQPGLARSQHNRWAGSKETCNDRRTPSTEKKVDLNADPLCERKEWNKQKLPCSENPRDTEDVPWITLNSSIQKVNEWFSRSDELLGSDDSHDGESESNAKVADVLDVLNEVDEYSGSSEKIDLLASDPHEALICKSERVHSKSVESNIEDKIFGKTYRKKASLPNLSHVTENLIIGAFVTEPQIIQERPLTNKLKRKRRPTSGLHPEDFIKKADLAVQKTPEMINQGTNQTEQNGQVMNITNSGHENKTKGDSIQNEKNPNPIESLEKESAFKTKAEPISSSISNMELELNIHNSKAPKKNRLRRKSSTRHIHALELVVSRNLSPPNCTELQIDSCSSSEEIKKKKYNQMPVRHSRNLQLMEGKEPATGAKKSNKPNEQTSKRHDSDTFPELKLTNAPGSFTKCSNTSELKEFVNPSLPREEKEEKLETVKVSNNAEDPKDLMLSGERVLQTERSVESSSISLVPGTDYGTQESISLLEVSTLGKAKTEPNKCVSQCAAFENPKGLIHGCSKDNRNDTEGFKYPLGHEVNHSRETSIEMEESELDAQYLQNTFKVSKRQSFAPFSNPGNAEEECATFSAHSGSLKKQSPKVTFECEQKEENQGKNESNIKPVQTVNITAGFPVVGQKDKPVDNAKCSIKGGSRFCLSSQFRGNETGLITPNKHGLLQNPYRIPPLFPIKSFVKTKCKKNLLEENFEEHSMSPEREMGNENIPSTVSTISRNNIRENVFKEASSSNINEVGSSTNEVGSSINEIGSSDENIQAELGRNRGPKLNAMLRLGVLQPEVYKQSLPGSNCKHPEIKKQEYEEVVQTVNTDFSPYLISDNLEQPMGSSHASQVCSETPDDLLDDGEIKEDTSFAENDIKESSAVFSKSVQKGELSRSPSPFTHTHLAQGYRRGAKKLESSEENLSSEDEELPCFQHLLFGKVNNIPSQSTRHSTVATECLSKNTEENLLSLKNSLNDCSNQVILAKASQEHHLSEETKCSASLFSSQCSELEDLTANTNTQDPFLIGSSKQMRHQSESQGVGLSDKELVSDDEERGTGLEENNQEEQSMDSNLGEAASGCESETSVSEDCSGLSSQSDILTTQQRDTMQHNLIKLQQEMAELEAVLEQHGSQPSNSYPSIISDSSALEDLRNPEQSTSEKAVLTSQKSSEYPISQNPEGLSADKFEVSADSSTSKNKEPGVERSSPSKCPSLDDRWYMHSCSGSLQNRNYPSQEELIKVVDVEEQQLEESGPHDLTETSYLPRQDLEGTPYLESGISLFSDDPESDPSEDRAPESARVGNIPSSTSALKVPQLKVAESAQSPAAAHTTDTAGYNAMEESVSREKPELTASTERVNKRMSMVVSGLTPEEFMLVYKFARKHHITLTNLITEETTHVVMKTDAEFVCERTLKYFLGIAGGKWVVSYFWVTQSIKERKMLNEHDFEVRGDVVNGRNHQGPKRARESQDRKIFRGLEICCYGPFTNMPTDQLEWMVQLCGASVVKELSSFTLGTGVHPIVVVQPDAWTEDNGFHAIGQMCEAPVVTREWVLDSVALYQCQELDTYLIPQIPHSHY
compound,measurement,setting,value
C=C[C@@](C)(O)CC[C@@H]1C(C)=CC[C@@H]2C(C)(C)CCC[C@@]12C,IC50,[1],> 40 µM
same,Activity,[2],Active
same,inhibition,[3],Active
same,Activity,[4],Active
same,Activity,[5],tde
same,inhibition,[6],inactive
same,Activity,[7],1.05%
same,IC50,[8],53.9 µM
same,IC50,[9],39.5 µM
same,IC50,[10],17.1 µM
same,Activity,[11],15.33%
same,Activity,[12],Active
same,Activity,[13],7.16%
same,Activity,[14],1.97%
same,Activity,[15],9.26%
same,Activity,[16],1.94%
same,inhibition,[17],Active
same,Activity,[18],tde
same,Activity,[19],2.82%
same,Activity,[20],inactive
same,Activity,[21],Active
same,Activity,[22],12.94%
same,Activity,[23],8.94%
same,Activity,[24],Active
same,IC50,[25],28.5 µM
